Usually Emax stands for the size of the effect at its maximum, as opposed to the concentration needed. The EC50 is the midpoint of the concentration-response curve. Broadly, the IC50 is the concentration that inhibits the measured activity by half.

In ChEMBL document CHEMBL4052730, “Synthesis and evaluation of (E)-2-(5-phenylpent-2-en-4-ynamido)cyclohex-1-ene-1-carboxylate derivatives as HCA2 receptor agonists” (Bioorg Med Chem, 2017) one finds Emax, EC50 and IC50 data, which are given here for 24 compounds.

The structures appear in SMILES notation.

For assay [1], the target named is T1, Hydroxycarboxylic acid receptor 2 (Homo sapiens, UniProt Q8TDS4). The assay is described as follows: Agonist activity at recombinant human HCA2 receptor expressed in Flp-IN HEK cells assessed as reduction in forskolin-stimulated cAMP accumulation measured after 30 mins relative to control. The format is functional, cell-based. In a few lines:
(§1)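 Flp-In-293 cells stably expressing recombinant human HCA2, 12,000 cells/well, treated with compounds plus 3 µM forskolin for 30 min in PBS containing 0.5 mM IBMX, without BSA. Read-out is reduction of forskolin-stimulated cAMP, reported as EC50 and as maximal inhibition (%). Mean ± SD of at least three experiments, each in duplicate.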

The target of assay [2] is T1, Hydroxycarboxylic acid receptor 2. Nature of the assay: Agonist activity at recombinant human HCA2 receptor expressed in Flp-IN HEK cells assessed as reduction in forskolin-stimulated cAMP accumulation measured after 30 mins. The format is functional, cell-based. The gist of the method:
as §1

Assay [3] shares this target. The assay is described as follows: Displacement of [5,6-3H]-nicotinic acid from recombinant human HCA2 receptor expressed in Flp-IN HEK cell membranes after 2 hrs by microbeta counting method. In a few lines:
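Membranes from human HCA2-expressing Flp-In-293 cells were prepared by acoustic disruption in TE buffer (pH 7.6) and centrifugation at 21,000g. They were used at 25 µg/well in 50 mM Tris-HCl, 1 mM MgCl2, 0.02% CHAPS, pH 7.6, without BSA. Competition with 20 nM [5,6-3H]-nicotinic acid ran 2 h at room temperature, followed by GF/B filtration and scintillation counting. Duplicates, repeated three times.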

T1 sequence (Q8TDS4 whole entry): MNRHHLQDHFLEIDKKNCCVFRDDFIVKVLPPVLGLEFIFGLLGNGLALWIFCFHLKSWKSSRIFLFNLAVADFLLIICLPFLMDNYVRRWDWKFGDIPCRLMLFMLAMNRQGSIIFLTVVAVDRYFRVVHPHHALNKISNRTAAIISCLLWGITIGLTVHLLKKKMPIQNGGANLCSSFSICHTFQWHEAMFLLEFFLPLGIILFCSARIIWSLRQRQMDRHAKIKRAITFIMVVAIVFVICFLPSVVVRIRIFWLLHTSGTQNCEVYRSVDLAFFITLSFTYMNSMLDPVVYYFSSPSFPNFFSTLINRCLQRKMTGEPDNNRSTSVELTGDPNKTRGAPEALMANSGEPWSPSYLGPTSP

`O=C(/C=C/C#Cc1ccccc1O)NC1=C(C(=O)O)CCCC1`: the Emax in assay [1] is 78%. Also, the EC50 in assay [2] came out at 250 nM. For the same compound, the IC50 in assay [3] came to 37 nM.

As for `O=C(CCc1ccc(-c2ccc(O)cc2)cc1)NC1=C(C(=O)O)CCCC1`, the Emax in assay [1] was 92%. In addition, the EC50 in assay [2] amounted to 70 nM. Besides, in assay [3], the IC50 turned out to be 21 nM.

Take `O=C(CCC#Cc1ccc(C(=O)O)cc1)NC1=C(C(=O)O)CCCC1`: the Emax in assay [1] was 74%. In addition, the EC50 in assay [2] is 5610 nM. The IC50 in assay [3] stood at 3620 nM.

As for `O=C(/C=C/C#Cc1ccc(O)cc1F)NC1=C(C(=O)O)CCCC1`, the Emax in assay [1] came to 96%. The EC50 in assay [2] was found to be 110 nM. For the same compound, in assay [3], the IC50 was 331 nM.

Turning to `O=C(CCC#Cc1ccccc1O)NC1=C(C(=O)O)CCCC1`, the Emax in assay [1] amounted to 93%. For the same compound, the EC50 in assay [2] came out at 720 nM. In assay [3], the IC50 worked out at 229 nM.

In the case of `O=C(CCC#Cc1ccc(O)cc1)NC1=C(C(=O)O)CCCC1`, in assay [1], the Emax is 91%. In addition, the EC50 in assay [2] came to 160 nM. Besides, the IC50 in assay [3] is 13 nM.

As to `O=C(CCC#Cc1ccc(F)cc1)NC1=C(C(=O)O)CCCC1`, the Emax in assay [1] turned out to be 99%. Also, in assay [2], the EC50 was found to be 630 nM. Moreover, the IC50 in assay [3] amounted to 291 nM.

For the compound `O=C(CCc1ccc(-c2ccccc2F)cc1)NC1=C(C(=O)O)CCCC1`, in assay [1], the Emax was found to be 97%. The EC50 in assay [2] amounted to 190 nM. In assay [3], the IC50 turned out to be 282 nM.

With `O=C(CCC#Cc1ccccc1F)NC1=C(C(=O)O)CCCC1`, the Emax in assay [1] was 90%. The EC50 in assay [2] was found to be 360 nM. The IC50 in assay [3] was 67 nM.

On to `O=C(/C=C/C#Cc1ccc(O)cc1)NC1=C(C(=O)O)CCCC1`, for which, in assay [1], the maximal effect (Emax) is 97%. Also, the EC50 in assay [2] amounted to 130 nM. Moreover, the IC50 in assay [3] amounted to 25 nM.

For the compound `O=C(CCc1ccc(-c2ccccc2Cl)cc1)NC1=C(C(=O)O)CCCC1`, the Emax in assay [1] came to 92%. Besides, the EC50 in assay [2] was 130 nM. Moreover, in assay [3], the IC50 was 75 nM.

Turning to `O=C(CCc1ccc(-c2ccccc2O)cc1)NC1=C(C(=O)O)CCCC1`, the Emax in assay [1] amounted to 90%. For the same compound, in assay [2], the EC50 was found to be 410 nM. Also, the IC50 in assay [3] turned out to be 40 nM.

As to `O=C(CCC#Cc1ccc(O)cn1)NC1=C(C(=O)O)CCCC1`, in assay [1], the Emax came out at 91%. Further, the EC50 in assay [2] was 3370 nM. Also, the IC50 in assay [3] is 665 nM.

For the compound `O=C(CCC#Cc1ccc(O)cc1F)NC1=C(C(=O)O)CCCC1`, the Emax in assay [1] stood at 93%. Besides, the EC50 in assay [2] stood at 80 nM. Moreover, in assay [3], the IC50 turned out to be 28 nM.

For `O=C(/C=C/C#Cc1ccccc1)NC1=C(C(=O)O)CCCC1`, the Emax in assay [1] amounted to 79%. Besides, the EC50 in assay [2] was 1010 nM. For the same compound, the IC50 in assay [3] came out at 327 nM.

As for `O=C(CCc1ccc(-c2cccc(O)c2)cc1)NC1=C(C(=O)O)CCCC1`, the maximal effect (Emax) in assay [1] stood at 96%. The EC50 in assay [2] was determined as 230 nM. In addition, the IC50 in assay [3] stood at 32 nM.

Take `O=C(/C=C/C#Cc1ccccc1Cl)NC1=C(C(=O)O)CCCC1`: the Emax in assay [1] turned out to be 88%. Moreover, the EC50 in assay [2] turned out to be 270 nM. Also, the IC50 in assay [3] was determined as 88 nM.

`O=C(CCc1ccc(-c2ccc(O)cc2F)cc1)NC1=C(C(=O)O)CCCC1`: the Emax in assay [1] was 99%. The EC50 in assay [2] is 260 nM. Moreover, in assay [3], the IC50 was found to be 58 nM.

With `O=C(/C=C/C#Cc1ccccc1F)NC1=C(C(=O)O)CCCC1`, the Emax in assay [1] was 84%. Moreover, the EC50 in assay [2] came out at 450 nM. The IC50 in assay [3] was 16 nM.

Take `O=C(/C=C/CCc1ccccc1)NC1=C(C(=O)O)CCCC1`: the Emax in assay [1] stood at 70%. Further, the EC50 in assay [2] is 19600 nM. In assay [3], the IC50 stood at 2830 nM.

Take `O=C(/C=C/C#Cc1cccc(O)c1)NC1=C(C(=O)O)CCCC1`: the Emax in assay [1] turned out to be 92%. Besides, in assay [2], the EC50 was 390 nM. In assay [3], the IC50 was 383 nM.

For the compound `O=C(CCC#Cc1cccc(O)c1)NC1=C(C(=O)O)CCCC1`, the Emax in assay [1] was 89%. In addition, the EC50 in assay [2] amounted to 2980 nM. For the same compound, the IC50 in assay [3] was 138 nM.

On to `O=C(CCC#Cc1ccccc1Cl)NC1=C(C(=O)O)CCCC1`, for which the Emax in assay [1] worked out at 95%. In addition, the EC50 in assay [2] turned out to be 190 nM. Further, the IC50 in assay [3] amounted to 56 nM.

For `O=C(CCC#Cc1ccc(O)cc1Cl)NC1=C(C(=O)O)CCCC1`, in assay [1], the Emax came out at 94%. In assay [2], the EC50 is 90 nM. Further, the IC50 in assay [3] came out at 76 nM.
